Reference: ChEMBL document CHEMBL3414559, “Novel C-4 heteroaryl 13-cis-retinamide Mnk/AR degrading agents inhibit cell proliferation and migration and induce apoptosis in human breast and prostate cancer cells and suppress growth of MDA-MB-231 human breast and CWR22Rv1 human prostate tumor xenografts in mice” (J Med Chem, 2015)
Calls of active or inactive are those of the source. No cut-off for these calls is given here.

Tests used:
Mus musculus = assay: Toxicity in human CWR22Rv1 cells xenografted SCID mouse assessed as effect on body weight at 20 mg/kg, ip dosed once daily for 5 days per week for 28 days; format: organism-based; design: dose 20 mg/kg, route intraperitoneal; conditions: in vivo
Method in brief: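 Castrated male SCID mice carried subcutaneous CWR22Rv1 tumors (1 × 10⁶ cells implanted) and were randomized at ~100 mm³, n = 6/group. Dosing was ip 20 mg/kg once daily, 5 days/week for 28 days, in 40% β-cyclodextrin in ddH₂O, against vehicle. Body weight was monitored throughout as a surrogate toxicity marker.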

CWR22R [1] = assay: Antitumor activity against human CWR22Rv1 cells xenografted in SCID mouse assessed as reduction in AR-V7 protein expression at 20 mg/kg, ip dosed once daily for 5 days per week for 28 days by SDS-PAGE and Western blotting method; format: functional, organism-based; design: dose 20 mg/kg
Method in brief: (§1)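 CWR22Rv1 cells (1 × 10⁶) implanted subcutaneously in male SCID mice, castrated; at ~100 mm³ tumors, randomized (n = 6/group) to vehicle (40% β-cyclodextrin in ddH₂O) or drug ip in same vehicle once daily, 5 days/week for 28 days. Tumor lysates made in RIPA buffer, 50 μg protein from pooled samples (n = 6) on 10% SDS–PAGE, immunoblotted; GAPDH as loading control.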

CWR22R [2] = assay: Antitumor activity against human CWR22Rv1 cells xenografted in SCID mouse assessed as reduction in fAR protein expression at 20 mg/kg, ip dosed once daily for 5 days per week for 28 days by SDS-PAGE and Western blotting method; format: functional, organism-based; design: dose 20 mg/kg; method in brief: as §1
LNCaP [3] = assay: Reduction in cell viability in human LNCAP cells in presence of Mnk1 siRNA at 2.5 uM and 5 uM after 72 hrs by MTT assay; format: functional, cell-based
Method in brief: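 LNCaP cells in RPMI 1640 with 10% FBS were transfected with 100 nM Mnk1 siRNA (Lipofectamine 2000) for 18 h, with scrambled siRNA as control. After two PBS washes they were returned to growth medium, dosed 24 h later, and harvested after 72 h. Viability was read by MTT and normalized to control cells, as mean ± SEM of three independent experiments.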

CWR22R [4] = assay: Antitumor activity against human CWR22Rv1 cells xenografted in SCID mouse assessed as increase in Bad protein expression at 20 mg/kg, ip dosed once daily for 5 days per week for 28 days by SDS-PAGE and Western blotting method; format: functional, organism-based; design: dose 20 mg/kg; method in brief: as §1
[5] = Antitumor activity against human CWR22Rv1 cells xenografted in SCID mouse assessed as inhibition of tumor growth at 20 mg/kg, ip dosed once daily for 5 days per week for 28 days; format: functional, CWR22R; conditions: 22Rv1, ip, route intraperitoneal, read-out: TGI
LNCaP [6] = assay: Reduction in cell viability in human LNCAP cells in presence of AR siRNA at 2.5 uM and 5 uM after 72 hrs by MTT assay; format: functional, cell-based
Method in brief: (§2)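 LNCaP cells transfected with 100 nM AR and/or Mnk1 siRNA (or scrambled control) by lipofection for 18 h, washed twice with PBS, returned to growth medium; drug added 24 h later, viability read by MTT after 72 h. Untransfected cells treated alike. Knockdown confirmed by immunoblot; three independent experiments, normalized to control cells.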

CWR22R [7] = assay: Antitumor activity against human CWR22Rv1 cells xenografted in SCID mouse assessed as reduction in peIF4E protein expression at 20 mg/kg, ip dosed once daily for 5 days per week for 28 days by SDS-PAGE and Western blotting method; format: functional, organism-based; design: dose 20 mg/kg; method in brief: as §1
LNCaP [8] = assay: Reduction in cell viability in human LNCAP cells at 5 uM after 72 hrs by MTT assay; format: functional, cell-based; method in brief: as §2
[9] = Antitumor activity against human CWR22Rv1 cells xenografted in SCID mouse assessed as tumor growth at 20 mg/kg, ip dosed once daily for 5 days per week for 28 days; format: functional, CWR22R; conditions: route intraperitoneal
Method in brief: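 Castrated male SCID mice carrying subcutaneous CWR22Rv1 tumors (1 × 10⁶ cells implanted; ~100 mm³ at randomization, n = 6/group) given ip drug in 40% β-cyclodextrin/ddH₂O once daily, 5 days/week for 28 days; vehicle controls. Tumor volume followed; %T/C = median treated volume/median control volume at day 28 × 100. Body weight tracked as toxicity marker.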

CWR22R [10] = assay: Antitumor activity against human CWR22Rv1 cells xenografted in SCID mouse assessed as reduction in Bcl2 protein expression at 20 mg/kg, ip dosed once daily for 5 days per week for 28 days by SDS-PAGE and Western blotting method; format: functional, organism-based; design: dose 20 mg/kg; method in brief: as §1

In the case of `CC1=C(/C=C/C(C)=C/C=C/C(C)=C\C(=O)Nc2cccc(F)c2)C(C)(C)CCC1n1ccnc1` (stereo unspecified), the Activity (Mus musculus) is reported as “Non-toxic”, the Activity (CWR22R [1]) is reported as “Active” and the Activity (CWR22R [2]) is reported as “Active”. For the same compound, the Activity (LNCaP [3]) was “Active”, the Activity (CWR22R [4]) was “Active” and the inhibition in vivo at 20 mg/kg [5] was 61.2%. The Activity (LNCaP [6]) was “Active”, the Activity (CWR22R [7]) was “Active” and the Activity (LNCaP [8]) was “Active”. For the same compound, the T/C [9] was 38.8% and the Activity (CWR22R [10]) was “Active”.
